{
  "source": "paper PMC3115457",
  "about": "(Cellular signalling, 2011)",
  "key": {"AC2": {"target": "AC2 (Rattus norvegicus, UniProt P26769)", "sequence (P26769 whole entry)": "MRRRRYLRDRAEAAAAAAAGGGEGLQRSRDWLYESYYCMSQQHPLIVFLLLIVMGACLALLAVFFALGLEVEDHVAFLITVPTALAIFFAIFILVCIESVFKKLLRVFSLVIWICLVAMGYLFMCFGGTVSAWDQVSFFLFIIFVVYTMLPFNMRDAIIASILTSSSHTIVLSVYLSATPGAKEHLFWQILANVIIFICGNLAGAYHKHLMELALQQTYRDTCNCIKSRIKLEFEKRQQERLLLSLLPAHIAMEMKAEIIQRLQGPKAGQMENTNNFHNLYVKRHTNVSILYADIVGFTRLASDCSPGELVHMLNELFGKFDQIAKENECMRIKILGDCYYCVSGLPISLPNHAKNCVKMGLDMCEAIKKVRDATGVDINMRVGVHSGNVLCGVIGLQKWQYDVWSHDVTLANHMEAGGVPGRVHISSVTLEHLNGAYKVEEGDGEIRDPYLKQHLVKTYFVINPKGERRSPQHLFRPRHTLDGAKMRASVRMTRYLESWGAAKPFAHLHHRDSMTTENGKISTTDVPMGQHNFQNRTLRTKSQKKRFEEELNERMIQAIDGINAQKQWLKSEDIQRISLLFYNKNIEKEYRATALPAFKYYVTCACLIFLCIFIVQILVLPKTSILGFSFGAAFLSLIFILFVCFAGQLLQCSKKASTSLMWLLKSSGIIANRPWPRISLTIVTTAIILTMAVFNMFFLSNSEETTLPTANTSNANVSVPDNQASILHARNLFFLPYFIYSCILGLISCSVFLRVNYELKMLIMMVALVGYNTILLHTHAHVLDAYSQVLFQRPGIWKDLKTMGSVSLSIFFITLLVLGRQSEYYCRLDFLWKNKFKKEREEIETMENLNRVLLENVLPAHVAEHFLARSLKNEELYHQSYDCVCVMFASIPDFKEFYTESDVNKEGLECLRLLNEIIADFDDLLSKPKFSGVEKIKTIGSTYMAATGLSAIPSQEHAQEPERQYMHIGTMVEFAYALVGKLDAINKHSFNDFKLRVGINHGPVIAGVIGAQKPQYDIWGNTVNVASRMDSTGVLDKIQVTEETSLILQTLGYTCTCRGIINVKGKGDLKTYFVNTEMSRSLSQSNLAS", "test": "Adenylyl cyclase activity assay, basal AC2 activity in Hi5 membranes", "type": "biochemical", "summary_of_the_method": "(§1)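 AC2 came from membranes of Hi5 insect cells infected with recombinant AC2 baculovirus. Stimulants were constitutively active Gαs (Q227L) and Gβγ (Gβ1/His-Gγ2) purified from Hi5 cells. Peptides were tested from 46 nM to 300 μM, pre-incubated with membranes or G proteins, and run alongside control conditions. cAMP was measured radiometrically ([α-32P]ATP→[32P]cAMP) or by Lance kit. Duplicates were used, each repeated ≥2 times. IC50 came from non-linear regression.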"}, "Gαs-stimulated AC2": {"target": "Gαs-stimulated AC2 (Rattus norvegicus, UniProt P26769)", "sequence (P26769 whole entry)": "as above", "test": "Adenylyl cyclase activity assay, Gαs stimulation of AC2", "type": "biochemical", "summary_of_the_method": "as §1"}, "[1]": {"target": "Gβγ stimulation of Gαs-stimulated AC2 (Homo sapiens, UniProt P59768+P62873)", "sequence (P62873 2-340 limits assumed)": "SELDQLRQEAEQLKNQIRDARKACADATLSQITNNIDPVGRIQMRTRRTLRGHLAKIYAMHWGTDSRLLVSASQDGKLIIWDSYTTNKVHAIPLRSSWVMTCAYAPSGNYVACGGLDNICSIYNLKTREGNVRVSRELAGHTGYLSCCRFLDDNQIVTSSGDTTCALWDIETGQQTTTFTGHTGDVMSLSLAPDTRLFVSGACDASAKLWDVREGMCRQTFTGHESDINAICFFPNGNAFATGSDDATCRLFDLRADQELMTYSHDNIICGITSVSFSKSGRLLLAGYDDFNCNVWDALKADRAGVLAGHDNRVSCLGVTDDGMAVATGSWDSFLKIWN", "sequence (P59768 2-68 limits assumed)": "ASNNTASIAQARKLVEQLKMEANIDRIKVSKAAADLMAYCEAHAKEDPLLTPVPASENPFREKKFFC", "test": "Adenylyl cyclase activity assay, Gβγ stimulation of Gαs-stimulated AC2", "type": "biochemical, Rat", "details": "for Gαs/Gβγ stimulation % Max Inhibition: Gβγ stimulation of Gαs-stimulated AC2, cAMP level at 300 μM peptide, peptides 46 nM to 300 μM", "summary_of_the_method": "as §1"}, "Gβγ": {"target": "Gβγ (Homo sapiens, UniProt P59768+P62873)", "sequence (P62873 2-340 limits assumed)": "as the sequence (P62873 2-340 limits assumed) above", "sequence (P59768 2-68 limits assumed)": "as the sequence (P59768 2-68 limits assumed) above", "type": "binding", "summary_of_the_method": "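Biotinylated test peptides were captured on a streptavidin chip (Biacore 2000). Gβγ in 25 mM HEPES pH 8.0 was flowed over at 12.5, 25, 50, 100 and 200 nM at 20 μL/min. KD was obtained by fitting the sensorgrams in Biaevaluation, and residual plots were used to judge the fit.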"}},
  "note": "Ends that are not written are not given here. Peptide text beside a SMILES is read from it.",
  "data": [
    {"compound": "CC[C@H](C)[C@H](NC(=O)[C@@H]1CCCN1C(=O)[C@H](CC(C)C)NC(=O)CNC(=O)[C@H](CO)NC(=O)[C@@H](NC(=O)[C@H](CS)NC(=O)[C@H](Cc1ccc(O)cc1)NC(=O)[C@H](Cc1ccc(O)cc1)NC(=O)[C@@H](N)CS)C(C)C)C(=O)N[C@@H](CO)C(=O)N[C@@H](CC(C)C)C(=O)N1CCC[C@H]1C(=O)N[C@@H](CC(N)=O)C(=O)N[C@@H](Cc1c[nH]cn1)C(=O)N[C@@H](C)C(=O)N[C@@H](CCCCN)C(=O)N[C@@H](CC(N)=O)C(=O)N[C@@H](CS)C(=O)N[C@H](C(=O)N[C@@H](CCCCN)C(=O)N[C@@H](CCSC)C(=O)O)C(C)C", "note": "[AC2 C1a (339-360)] (H-CYYCVSGLPISLPNHAKNCVKM-OH)", "values": [
      {"measurement": "IC50", "setting": "AC2", "value": 7.7, "unit": "µM"},
      {"measurement": "IC50", "setting": "Gαs-stimulated AC2", "value": 82.3, "unit": "µM"},
      {"measurement": "IC50", "setting": "[1]", "value": 5.6, "unit": "µM"},
      {"measurement": "Gαs/Gβγ stimulation % Max Inhibition", "setting": "[1]; listed as C1a region", "value": 88, "unit": "%"},
      {"measurement": "Kd", "setting": "Gβγ", "value": "0.0405 ± 0.0063", "unit": "µM"}
    ]},
    {"compound": "ERMIQAIDGINAQKQWLKSEDIQR [AC2 C1b (554-577)]", "values": [
      {"measurement": "IC50", "setting": "AC2", "value": 16.7, "unit": "µM"},
      {"measurement": "IC50", "setting": "Gαs-stimulated AC2", "value": 36.7, "unit": "µM"},
      {"measurement": "IC50", "setting": "[1]", "value": 12.2, "unit": "µM"},
      {"measurement": "Gαs/Gβγ stimulation % Max Inhibition", "setting": "[1]", "value": 11.5, "unit": "%"}
    ]},
    {"compound": "ISLLFYNKVLEKEYRATALPAFKYY [AC2 C1b (578-602)]", "values": [
      {"measurement": "IC50", "setting": "AC2", "value": 38.5, "unit": "µM"},
      {"measurement": "IC50", "setting": "Gαs-stimulated AC2", "value": 2.5, "unit": "µM"},
      {"measurement": "IC50", "setting": "[1]", "value": 2.2, "unit": "µM"},
      {"measurement": "Gαs/Gβγ stimulation % Max Inhibition", "setting": "[1]", "value": 113.1, "unit": "%"},
      {"measurement": "Gαs/Gβγ stimulation % Max Inhibition", "setting": "[1]; listed as C1b 578-602", "value": "> 100", "unit": "%"},
      {"measurement": "Kd", "setting": "Gβγ", "value": "0.102 ± 0.014", "unit": "µM"}
    ]},
    {"compound": "MTRYLESWGAAKPFAHL [AC2 C1b (493-509), reference compound]", "values": [
      {"measurement": "Kd", "setting": "Gβγ", "value": "0.0027 ± 0.0013", "unit": "µM"}
    ]},
    {"compound": "MTTENGKISTTDVPMGQHNFQNRTLR-OH [AC2 C1b (515-541)]", "values": [
      {"measurement": "Binding to Gβγ (in words)", "setting": "Gβγ; Biacore SPR, immobilized biotinylated peptide, Gβγ 12.5-200 nM", "value": "did not interact with Gβγ"}
    ]},
    {"compound": "QEHAQEPERQYMHIGTMVEFAYALVGK [QEHA C2 (956-982), reference compound]", "values": [
      {"measurement": "Kd", "setting": "Gβγ", "value": "0.0139 ± 0.0088", "unit": "µM"}
    ]},
    {"compound": "RYLESWGAAKPFAHLHHRDS [AC2 C1b (495-514)]", "values": [
      {"measurement": "IC50", "setting": "AC2", "value": "> 100", "unit": "µM"},
      {"measurement": "IC50", "setting": "Gαs-stimulated AC2", "value": 32.9, "unit": "µM"},
      {"measurement": "IC50", "setting": "[1]", "value": 13.9, "unit": "µM"},
      {"measurement": "Gαs/Gβγ stimulation % Max Inhibition", "setting": "[1]", "value": 67.0, "unit": "%"},
      {"measurement": "Kd", "setting": "Gβγ", "value": "0.0047 ± 0.0017", "unit": "µM"}
    ]}
  ]
}
